Columns and labels:
[1] = molecular target: Fibroblast growth factor receptor 2 (Homo sapiens, UniProt P21802); assay: Inhibition of cytoplasmic recombinant human His-tagged FGFR2 (403 to 822 residues) expressed in baculovirus using tyr4 peptide as substrate after 1 hr by FRET-based Z'-Lyte assay
[2] = molecular target: T1, Macrophage colony-stimulating factor 1 receptor (Mus musculus) (UniProt P09581); assay: Inhibition of CSF1R phosphorylation in mouse RAW264.7 cells assessed as reduction in AKT phosphorylation at 80 nM preincubated for 6 hrs followed by CSF1 stimulation for 20 mins by Western blot analysis relative to control; format: cell-based
T1 sequence (whole entry): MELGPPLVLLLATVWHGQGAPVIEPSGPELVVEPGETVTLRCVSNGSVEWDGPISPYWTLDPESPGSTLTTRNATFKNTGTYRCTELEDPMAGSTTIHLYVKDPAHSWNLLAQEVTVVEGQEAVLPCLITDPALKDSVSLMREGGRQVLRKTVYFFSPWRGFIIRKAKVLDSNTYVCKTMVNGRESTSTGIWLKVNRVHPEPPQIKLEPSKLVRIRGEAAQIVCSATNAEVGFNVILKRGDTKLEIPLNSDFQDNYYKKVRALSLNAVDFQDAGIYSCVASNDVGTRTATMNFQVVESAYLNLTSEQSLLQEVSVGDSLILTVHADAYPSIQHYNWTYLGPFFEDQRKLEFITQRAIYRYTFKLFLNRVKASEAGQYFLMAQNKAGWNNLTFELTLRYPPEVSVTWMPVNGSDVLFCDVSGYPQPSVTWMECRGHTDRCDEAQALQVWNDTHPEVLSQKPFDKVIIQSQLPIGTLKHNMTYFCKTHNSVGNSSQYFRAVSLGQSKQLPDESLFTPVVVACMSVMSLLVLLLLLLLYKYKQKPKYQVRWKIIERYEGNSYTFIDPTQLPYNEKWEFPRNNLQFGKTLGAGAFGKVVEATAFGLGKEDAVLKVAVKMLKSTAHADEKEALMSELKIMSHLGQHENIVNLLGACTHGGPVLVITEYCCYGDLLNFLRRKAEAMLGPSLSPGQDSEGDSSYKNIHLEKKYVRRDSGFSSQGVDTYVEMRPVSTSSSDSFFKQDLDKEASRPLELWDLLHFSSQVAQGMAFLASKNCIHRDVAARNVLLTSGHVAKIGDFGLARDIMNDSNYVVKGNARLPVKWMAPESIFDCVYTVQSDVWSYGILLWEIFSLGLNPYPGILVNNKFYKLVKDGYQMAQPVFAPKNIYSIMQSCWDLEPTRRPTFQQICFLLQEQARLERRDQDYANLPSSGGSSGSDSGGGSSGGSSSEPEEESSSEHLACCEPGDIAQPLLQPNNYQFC
In short: (§1)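 RAW264.7 cells were seeded, incubated overnight and treated 6 h with graded compound concentrations, then stimulated 20 min with CSF-1 (50 ng/mL). Lysates were run on 8−12% SDS-PAGE and immunoblotted for p-CSF1R (Tyr723), CSF1R, p-AKT, AKT and GAPDH. Bands were quantified and normalized to GAPDH. Mean ± SEM of at least three experiments.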

[3] = organism: Homo sapiens; assay: Selectivity ratio of IC50 for recombinant human His-tagged FLT3 (564 to 958 residues) expressed in baculovirus to IC50 for recombinant human His-tagged CSF1R cytoplasmic domain (538 to 910 residues) expressed in baculovirus
[4] = molecular target: Ephrin type-A receptor 1 (Homo sapiens) (UniProt P21709); assay: Inhibition of recombinant human EPHA1 (V588 to I913 residues) expressed in bacterial expression system at 100 nM by KINOMEscan assay relative to control
[5] = organism: Homo sapiens; assay: Selectivity ratio of IC50 for recombinant human wild type GST-tagged EGFR cytoplasmic domain (668 to 1210 residues) expressed in baculovirus to IC50 for recombinant human His-tagged CSF1R cytoplasmic domain (538 to 910 residues) expressed in baculovirus
In short: (§2)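 Z′-Lyte FRET assay with CSF1R or EGFR and 2 μM Tyr4 peptide substrate in 1× kinase buffer. ATP was supplied as a 100 μM solution, a stock and not the final concentration. Compounds were 3-fold serially diluted in DMSO. Reaction ran 1 h at room temperature, followed by 1 h development and a stop reagent. Phospho-peptide, no-ATP and DMSO controls were included. IC50 by curve fitting; mean of at least three independent experiments.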

[6] = test system: RAW264.7; assay: Downregulation of IL10 mRNA expression in mouse RAW264.7 cells after 48 hrs by qRT-PCR analysis relative to DMSO; format: functional, cell-based
In short: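 RAW264.7 macrophages were treated 48 h with compound at 0.08, 0.4 or 2.0 μM, or DMSO vehicle. Total RNA was extracted with TRIzol and transcripts were quantified by qRT-PCR using gene-specific primers. Run three times, each in triplicate.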

[7] = molecular target: Mast/stem cell growth factor receptor Kit (Homo sapiens, UniProt P10721); assay: Inhibition of recombinant cytoplasmic human His-tagged KIT expressed in baculovirus using […] peptide as substrate after 1 hr by FRET-based Z'-Lyte assay
Mast/stem cell growth factor receptor Kit, sequence (P10721 whole entry): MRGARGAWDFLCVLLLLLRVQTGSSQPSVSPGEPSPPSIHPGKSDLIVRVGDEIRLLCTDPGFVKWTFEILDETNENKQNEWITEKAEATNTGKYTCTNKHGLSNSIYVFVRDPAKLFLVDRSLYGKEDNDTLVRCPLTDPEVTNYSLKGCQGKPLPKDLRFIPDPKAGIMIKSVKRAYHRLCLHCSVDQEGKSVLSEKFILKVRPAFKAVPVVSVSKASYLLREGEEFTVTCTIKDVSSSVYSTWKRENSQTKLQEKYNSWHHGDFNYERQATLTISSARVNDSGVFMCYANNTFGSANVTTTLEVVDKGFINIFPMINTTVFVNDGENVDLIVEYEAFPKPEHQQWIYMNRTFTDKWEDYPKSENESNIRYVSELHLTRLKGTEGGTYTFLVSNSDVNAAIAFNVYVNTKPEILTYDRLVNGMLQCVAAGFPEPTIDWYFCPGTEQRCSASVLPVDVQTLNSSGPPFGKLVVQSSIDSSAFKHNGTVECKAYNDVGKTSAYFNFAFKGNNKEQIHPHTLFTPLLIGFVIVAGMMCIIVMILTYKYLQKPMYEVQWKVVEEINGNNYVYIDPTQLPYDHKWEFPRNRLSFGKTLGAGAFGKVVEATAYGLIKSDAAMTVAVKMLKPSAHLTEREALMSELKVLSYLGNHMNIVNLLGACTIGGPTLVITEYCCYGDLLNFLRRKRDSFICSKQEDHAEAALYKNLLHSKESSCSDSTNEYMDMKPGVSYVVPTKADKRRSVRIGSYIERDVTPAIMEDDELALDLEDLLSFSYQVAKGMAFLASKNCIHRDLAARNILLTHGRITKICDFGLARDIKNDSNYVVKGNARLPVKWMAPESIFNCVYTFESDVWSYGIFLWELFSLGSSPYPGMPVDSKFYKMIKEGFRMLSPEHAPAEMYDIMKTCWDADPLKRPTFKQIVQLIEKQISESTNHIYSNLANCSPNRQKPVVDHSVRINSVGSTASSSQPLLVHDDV

[8] = molecular target: T1, Macrophage colony-stimulating factor 1 receptor (Mus musculus); assay: Inhibition of CSF1R in mouse RAW264.7 cells assessed as suppression of AKT phosphorylation preincubated for 6 hrs followed by CSF1 stimulation for 20 mins by Western blot analysis; format: cell-based; in short: as §1
[9] = test system: Rattus norvegicus; assay: Apparent clearance in Sprague-Dawley rat at 25 mg/kg administered via oral gavage measured up to 72 hrs by LC/MS analysis; format: ADME, organism-based; settings: in vivo, iv, 5 mg/kg, in the assay text read “5 mg/kg administered intravenously” for “25 mg/kg administered via oral gavage”
In short: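 Male Sprague-Dawley rats, 4–6 weeks old, acclimatised 1 week, were dosed iv at 5 mg/kg or by oral gavage at 25 mg/kg. Vehicle was 2% DMSO, 4% EtOH, 4% castor oil, 90% H2O. Blood was drawn by orbital sinus puncture from 2 min to 72 h into heparinized tubes. Plasma was assayed by LC/MS with propranolol as internal standard. Three animals per group.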

[10] = molecular target: Fibroblast growth factor receptor 1 (Homo sapiens, UniProt P11362); assay: Inhibition of cytoplasmic recombinant human His-tagged FGFR1 (308 to 731 residues) expressed in baculovirus using tyr4 peptide as substrate after 1 hr by FRET-based Z'-Lyte assay
[11] = molecular target: T1, Macrophage colony-stimulating factor 1 receptor (Mus musculus); assay: Inhibition of CSF1R phosphorylation in mouse RAW264.7 cells preincubated for 6 hrs followed by CSF1 stimulation for 20 mins by Western blot analysis; format: cell-based; in short: as §1
[12] = molecular target: Macrophage colony-stimulating factor 1 receptor (Homo sapiens, UniProt P07333); assay: Inhibition of recombinant human His-tagged CSF1R cytoplasmic domain (538 to 910 residues) expressed in baculovirus using tyr4 peptide as substrate after 1 hr by FRET-based Z'-Lyte assay; in short: as §2
Macrophage colony-stimulating factor 1 receptor, sequence (P07333 whole entry, the tested form may be a part): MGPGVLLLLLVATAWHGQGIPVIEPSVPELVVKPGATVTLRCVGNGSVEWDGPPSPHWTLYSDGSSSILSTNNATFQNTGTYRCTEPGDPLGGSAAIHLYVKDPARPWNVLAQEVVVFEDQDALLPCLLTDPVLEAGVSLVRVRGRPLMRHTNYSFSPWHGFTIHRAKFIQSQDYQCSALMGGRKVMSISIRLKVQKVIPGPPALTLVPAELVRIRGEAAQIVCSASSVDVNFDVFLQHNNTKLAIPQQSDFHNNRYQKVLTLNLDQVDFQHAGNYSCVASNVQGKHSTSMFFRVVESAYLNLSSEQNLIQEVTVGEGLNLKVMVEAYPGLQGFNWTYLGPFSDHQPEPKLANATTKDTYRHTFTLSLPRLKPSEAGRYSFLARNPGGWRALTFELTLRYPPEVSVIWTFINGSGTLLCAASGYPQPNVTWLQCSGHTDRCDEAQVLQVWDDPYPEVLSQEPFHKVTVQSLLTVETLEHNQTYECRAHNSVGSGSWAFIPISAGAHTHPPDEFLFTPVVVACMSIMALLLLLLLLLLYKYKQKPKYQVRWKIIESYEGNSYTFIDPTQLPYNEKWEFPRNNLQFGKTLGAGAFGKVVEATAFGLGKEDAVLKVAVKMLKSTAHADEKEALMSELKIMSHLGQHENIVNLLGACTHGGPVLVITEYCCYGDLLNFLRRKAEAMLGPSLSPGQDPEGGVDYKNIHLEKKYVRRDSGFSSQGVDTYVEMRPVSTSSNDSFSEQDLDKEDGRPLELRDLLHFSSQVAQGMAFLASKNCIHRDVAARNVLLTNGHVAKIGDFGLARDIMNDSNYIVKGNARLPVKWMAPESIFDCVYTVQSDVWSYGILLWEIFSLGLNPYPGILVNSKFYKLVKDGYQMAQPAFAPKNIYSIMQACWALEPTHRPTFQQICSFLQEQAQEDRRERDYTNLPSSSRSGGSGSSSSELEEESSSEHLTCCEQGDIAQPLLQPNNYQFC

[13] = molecular target: Proto-oncogene tyrosine-protein kinase receptor Ret (Homo sapiens) (UniProt P07949); assay: Inhibition of human RET (E713 to D1014 residues) expressed in bacterial expression system at 100 nM by KINOMEscan assay relative to control
Proto-oncogene tyrosine-protein kinase receptor Ret (Homo sapiens), sequence (P07949 whole entry, the tested form may be a part): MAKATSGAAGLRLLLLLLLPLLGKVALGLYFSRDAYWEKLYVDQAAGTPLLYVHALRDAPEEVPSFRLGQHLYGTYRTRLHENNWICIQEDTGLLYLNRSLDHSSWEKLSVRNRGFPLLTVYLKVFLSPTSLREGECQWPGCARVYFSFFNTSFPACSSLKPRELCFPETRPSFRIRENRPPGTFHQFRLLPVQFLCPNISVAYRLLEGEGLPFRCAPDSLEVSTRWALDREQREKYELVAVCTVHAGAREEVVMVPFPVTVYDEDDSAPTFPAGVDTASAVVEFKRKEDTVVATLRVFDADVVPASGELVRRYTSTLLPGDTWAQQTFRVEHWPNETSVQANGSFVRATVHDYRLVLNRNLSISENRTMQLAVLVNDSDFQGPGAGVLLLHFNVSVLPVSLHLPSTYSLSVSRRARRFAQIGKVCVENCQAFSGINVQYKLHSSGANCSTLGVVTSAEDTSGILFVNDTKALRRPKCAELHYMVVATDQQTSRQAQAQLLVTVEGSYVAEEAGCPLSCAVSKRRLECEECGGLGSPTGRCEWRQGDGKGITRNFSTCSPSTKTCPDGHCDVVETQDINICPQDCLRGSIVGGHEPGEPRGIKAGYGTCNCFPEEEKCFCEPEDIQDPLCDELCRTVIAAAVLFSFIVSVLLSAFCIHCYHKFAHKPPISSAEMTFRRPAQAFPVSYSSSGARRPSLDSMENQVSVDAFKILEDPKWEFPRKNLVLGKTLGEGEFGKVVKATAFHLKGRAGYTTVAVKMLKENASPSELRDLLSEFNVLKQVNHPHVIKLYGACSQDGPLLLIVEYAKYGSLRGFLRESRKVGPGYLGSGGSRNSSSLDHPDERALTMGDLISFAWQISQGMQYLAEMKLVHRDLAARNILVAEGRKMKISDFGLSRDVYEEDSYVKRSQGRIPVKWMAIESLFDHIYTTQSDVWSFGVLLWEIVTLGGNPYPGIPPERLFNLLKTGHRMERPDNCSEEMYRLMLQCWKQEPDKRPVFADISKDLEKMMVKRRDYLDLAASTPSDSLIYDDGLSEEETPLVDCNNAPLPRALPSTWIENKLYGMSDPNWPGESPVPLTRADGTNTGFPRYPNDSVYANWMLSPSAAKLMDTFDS

[14] = molecular target: Fibroblast growth factor receptor 3 (Homo sapiens, UniProt P22607); assay: Inhibition of cytoplasmic recombinant human His-tagged FGFR3 (399 to 806 residues) expressed in baculovirus using tyr4 peptide as substrate after 1 hr by FRET-based Z'-Lyte assay
Fibroblast growth factor receptor 3, sequence (P22607 whole entry, the tested form may be a part): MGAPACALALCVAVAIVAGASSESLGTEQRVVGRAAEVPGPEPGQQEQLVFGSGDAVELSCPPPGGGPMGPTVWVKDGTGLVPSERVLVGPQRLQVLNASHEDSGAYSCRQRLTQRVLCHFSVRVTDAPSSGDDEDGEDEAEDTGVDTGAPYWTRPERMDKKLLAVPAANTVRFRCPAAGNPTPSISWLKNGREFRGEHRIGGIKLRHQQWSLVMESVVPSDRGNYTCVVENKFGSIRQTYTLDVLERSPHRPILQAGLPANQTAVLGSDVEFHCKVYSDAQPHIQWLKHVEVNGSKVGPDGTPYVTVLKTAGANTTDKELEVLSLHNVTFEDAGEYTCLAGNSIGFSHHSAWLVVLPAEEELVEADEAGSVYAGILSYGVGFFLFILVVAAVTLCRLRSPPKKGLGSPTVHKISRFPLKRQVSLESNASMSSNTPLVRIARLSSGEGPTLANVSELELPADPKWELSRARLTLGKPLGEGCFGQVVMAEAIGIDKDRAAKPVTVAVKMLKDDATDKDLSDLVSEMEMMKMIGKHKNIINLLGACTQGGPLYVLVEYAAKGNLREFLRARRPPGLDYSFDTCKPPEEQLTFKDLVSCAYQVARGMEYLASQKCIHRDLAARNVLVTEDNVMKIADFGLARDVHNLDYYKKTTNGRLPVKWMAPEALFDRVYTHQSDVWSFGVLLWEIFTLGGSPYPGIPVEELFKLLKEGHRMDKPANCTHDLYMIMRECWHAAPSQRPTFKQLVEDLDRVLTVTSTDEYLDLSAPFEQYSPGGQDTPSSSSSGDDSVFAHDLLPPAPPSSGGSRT

Fibroblast growth factor receptor 2, sequence (P21802 whole entry, the tested form may be a part): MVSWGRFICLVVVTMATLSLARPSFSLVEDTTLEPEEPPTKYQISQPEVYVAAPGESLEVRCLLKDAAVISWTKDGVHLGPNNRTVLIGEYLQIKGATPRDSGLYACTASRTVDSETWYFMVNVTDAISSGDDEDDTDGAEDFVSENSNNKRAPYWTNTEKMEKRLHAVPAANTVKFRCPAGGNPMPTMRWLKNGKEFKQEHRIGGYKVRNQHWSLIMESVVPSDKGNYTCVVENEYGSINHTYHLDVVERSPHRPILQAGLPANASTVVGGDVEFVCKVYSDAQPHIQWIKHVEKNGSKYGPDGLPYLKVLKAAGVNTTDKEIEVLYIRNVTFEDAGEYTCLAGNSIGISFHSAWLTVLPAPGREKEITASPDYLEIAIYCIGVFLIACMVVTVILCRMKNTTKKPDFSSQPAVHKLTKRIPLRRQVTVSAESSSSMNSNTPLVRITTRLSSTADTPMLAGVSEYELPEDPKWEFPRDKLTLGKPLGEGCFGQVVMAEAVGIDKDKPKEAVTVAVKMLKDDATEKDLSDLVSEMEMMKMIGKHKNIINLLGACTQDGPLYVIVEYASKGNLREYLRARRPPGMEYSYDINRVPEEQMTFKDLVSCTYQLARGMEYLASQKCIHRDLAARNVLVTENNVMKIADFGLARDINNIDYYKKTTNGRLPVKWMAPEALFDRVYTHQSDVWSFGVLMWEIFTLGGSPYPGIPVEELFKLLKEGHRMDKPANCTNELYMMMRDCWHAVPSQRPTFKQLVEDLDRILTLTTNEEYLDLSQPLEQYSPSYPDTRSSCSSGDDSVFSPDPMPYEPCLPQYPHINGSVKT

IC50 [1]: 27 nM
inhibition [2]: 50%
Ratio IC50 [3]: 10 to 35
inhibition [4]: > 90%
Ratio IC50 [5]: 120
IC50 [7]: 30 nM
inhibition [8]: Dose-dependent effect
CL(app) [9]: 28.8 mL/min/kg
IC50 [10]: 10 nM
inhibition [11]: Dose-dependent effect
IC50 [12]: 3 nM
inhibition [13]: > 90%
IC50 [14]: 40.2 nM
Compound: CCC(=O)N1CC[C@H](N2C(=O)N(c3cc(OC)ccc3Cl)Cc3cnc(Nc4ccc(N5CCN(C6COC6)CC5)c(C)c4)nc32)C1
Activity [6]: Dose-dependent effect

Reference: ChEMBL document CHEMBL4033795, “Design, Synthesis, and Structure-Activity Relationship Study of 2-Oxo-3,4-dihydropyrimido[4,5- d]pyrimidines as New Colony Stimulating Factor 1 Receptor (CSF1R) Kinase Inhibitors” (J Med Chem, 2018)
